Screens (PubChem)
p97 ATPase inh – inhibitors of human p97 ATPase, primary screen, biochemical | Transitional endoplasmic reticulum ATPase (Homo sapiens), P55072 | recombinant p97 ATPase, Kinase-Glo ATP luminescence, 3 h | inhibition, % at 8 µM | 220,000 tested, 0.42% active | AID 1481, 2009; in the data active means inhibition above about 15%;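 further: 0% = DMSO vehicle and 100% = wells lacking enzyme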
PKD1 inh – inhibitors of human PKD1 kinase, biochemical, fluorescence polarization; Serine/threonine-protein kinase D1 (Homo sapiens), Q15139; PKD1 kinase fluorescence polarization assay; inhibition, % (concentration not given with the values); 200,000 tested, 0.056% active; in the data active means inhibition above about 50%
DTT redox prof – compounds producing H2O2 with reducing agent – biochemical, NIH compound library profiling, artefact control for MLSCN library redox annotation, primary screen | DTT-dependent redox cycling H2O2, phenol red/HRP absorbance; 100% = 100 µM peroxide control, 0% = buffer | 200,000 tested, 0.03% active | activation, % at 10 µM;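 active means activation of at least 50% relative to the plate's high and low controls in the primary single-dose screen; inactive means activation below 50%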;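 further: compound incubated with DTT at 0.8 mM final as the reducing agent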
RBBP9 inh – human RBBP9 inhibitors, primary screen, biochemical, fluorescence polarization, FP-Rh probe, HTS; AID 1515, 2009; inhibition, % at 7.94 µM; recombinant RBBP9; Serine hydrolase RBBP9 (Homo sapiens), O75884; 220,000 tested, 0.2% active;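 active means inhibition above the campaign mean of all tested compounds plus 3 SD, cut at about 14% in these data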;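 further: plate controls were DMSO wells with RBBP9 for no effect and wells lacking RBBP9 protein for full effect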
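Test system: recombinant human RBBP9; Timing: 30 min then 45 min, 25 °C; Detection: fluorescence polarization; Control set: RBBP9 with DMSO as uninhibited control, no-protein wells as full inhibition; Compound dosing: one concentration, 7.94 µM nominal, 0.794% DMSO; Probe or stimulus: FP-Rh activity-based probe, 375 nM before mixing.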
Arbovirus inh – antivirals against arbovirus infection, primary screen, cell-based, full library, 10K replicate subset. arbovirus infection cell-based antiviral screen. 200,000 tested, 0.37% active. inhibition, % at 10 µM; in the data active means inhibition above about 30%
Wee1 stabilizer – Wee1 degradation inhibitors, primary screen, cell-based, HeLa, Wee1K328M-luciferase, luminescence; HeLa Luc-Wee1K328M stability; 100% = proteasome inhibitor MG132 effect; Wee1-like protein kinase (Homo sapiens), P30291; 220,000 tested, 1.2% active; AID 1321, 2008; reporter increase, % at 5 µM;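 active means activation above the mean of all tested compounds plus 3 SD, set per screening run, cut at about 8.8% in these data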;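 further: cells exposed to compound for 20 h before luminescence read; 0% = DMSO alone and 100% = MG132 at 30 µM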
Target sequence (P30291 whole entry K328M): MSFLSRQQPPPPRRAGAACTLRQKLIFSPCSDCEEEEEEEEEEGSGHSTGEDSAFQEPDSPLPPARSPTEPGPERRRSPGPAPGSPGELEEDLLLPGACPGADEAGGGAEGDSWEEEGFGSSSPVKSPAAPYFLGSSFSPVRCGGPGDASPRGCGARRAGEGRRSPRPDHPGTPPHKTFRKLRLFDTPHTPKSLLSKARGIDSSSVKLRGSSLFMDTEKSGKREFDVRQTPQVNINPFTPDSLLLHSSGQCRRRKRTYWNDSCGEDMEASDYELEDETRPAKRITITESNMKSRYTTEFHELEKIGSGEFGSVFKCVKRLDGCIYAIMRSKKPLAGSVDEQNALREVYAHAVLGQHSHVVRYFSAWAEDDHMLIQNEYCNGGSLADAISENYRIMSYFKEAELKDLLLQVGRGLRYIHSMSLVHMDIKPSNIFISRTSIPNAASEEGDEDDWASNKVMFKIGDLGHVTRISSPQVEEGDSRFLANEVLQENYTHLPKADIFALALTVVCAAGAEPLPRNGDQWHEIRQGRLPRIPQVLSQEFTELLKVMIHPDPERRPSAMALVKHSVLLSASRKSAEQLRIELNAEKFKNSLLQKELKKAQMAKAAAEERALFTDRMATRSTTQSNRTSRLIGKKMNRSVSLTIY
Wee1 stab conf – Wee1 degradation inhibitors, confirmation, cell-based, HeLa, Wee1K328M-luciferase, luminescence, triplicate. shares compounds with Wee1 stabilizer. HeLa Luc-Wee1K328M degradation; vehicle 0%, proteasome-blocked wells 100%. activation, % at 5 µM. 1,100 tested, 4% active. AID 1410, 2008; in the data active means activation above about 8.9%
p97 inh conf – p97 ATPase inhibitors, retest, confirmation, biochemical; inhibition, % at 8 µM; 760 tested, 44% active; shares compounds with p97 ATPase inh; recombinant p97 ATPase, Kinase-Glo ATP luminescence;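 active means percent inhibition of p97 ATPase above a set limit, the primary screen's mean plus 3 SD, cut at about 15% in these data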;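 further: 0% = DMSO wells and 100% = wells lacking p97 protein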
The depositor's hits bear a star. A selection: hits, their analogues and other compounds. The true share with any hit is near 2.2%.

`COc1cc(NCCCC(C)N)c2ncccc2c1` (stereo unspecified) gave p97 ATPase inh 15*, PKD1 inh 2, DTT redox prof -2, RBBP9 inh -6, Arbovirus inh -40, Wee1 stabilizer 29*, Wee1 stab conf 0 and p97 inh conf 8.
`Cn1c(CN2CCOCC2)nc2cc(NC(=O)COc3ccccc3)ccc21` gave p97 ATPase inh -1, PKD1 inh 0, DTT redox prof -1, RBBP9 inh -8, Arbovirus inh 3 and Wee1 stabilizer -1.
`CC12CCC(=O)N1C(C(=O)OCC(=O)Nc1ccc(Cl)c(Cl)c1)CS2` (stereo unspecified) gave p97 ATPase inh -3, PKD1 inh 1, DTT redox prof 0, RBBP9 inh -6, Arbovirus inh 2, Wee1 stabilizer 21* and Wee1 stab conf -3.
Screening CCSc1nc2n(n1)C(c1cccc(F)c1)C1=C(CCCC1=O)N2 (stereo unspecified) returned p97 ATPase inh -1, PKD1 inh 18, DTT redox prof 2, RBBP9 inh -5, Arbovirus inh -4 and Wee1 stabilizer 0.
Screening CN1C(=O)CC(Nc2cccc3cccc(N)c23)C1=O (stereo unspecified) returned p97 ATPase inh 7, PKD1 inh 11, DTT redox prof 0, RBBP9 inh 1, Arbovirus inh -11 and Wee1 stabilizer -2.
For N=C1/C(=C\c2ccc(-c3cc(Cl)cc(Cl)c3)o2)C(=O)N=C2SC=C(c3ccccc3)N12 the results were p97 ATPase inh 7, PKD1 inh 1, DTT redox prof 1, RBBP9 inh -3, Arbovirus inh -9 and Wee1 stabilizer 0.
For O=C(NCCCn1ccnc1)c1cc2ccccc2oc1=O the results were p97 ATPase inh -4, PKD1 inh -4, DTT redox prof 0, RBBP9 inh -5, Arbovirus inh 6, Wee1 stabilizer 13* and Wee1 stab conf 2.
For COc1ccc(-c2nc(-c3ccc(O)cc3O)cs2)cc1OC the results were p97 ATPase inh 17*, PKD1 inh 6, DTT redox prof 0, RBBP9 inh -4, Arbovirus inh -30, Wee1 stabilizer 13*, Wee1 stab conf 1 and p97 inh conf 19*.
COc1ccc(C(=O)COC(=O)c2ccc(N(C)C)cc2)cc1 was read as p97 ATPase inh -1, PKD1 inh -6, DTT redox prof -1, RBBP9 inh -8, Arbovirus inh 1 and Wee1 stabilizer -2.
Screening Cc1ccc[n+](-c2[nH]c(=O)sc2/C=N/NC(=O)c2ccccc2[O-])c1 returned p97 ATPase inh -4, PKD1 inh 6, DTT redox prof 1, RBBP9 inh -5, Arbovirus inh 6 and Wee1 stabilizer 0.
`c1ccc(C(c2ccccc2)N2CCN(c3nc4ccccc4n4cnnc34)CC2)cc1` gave p97 ATPase inh 4, PKD1 inh -9, DTT redox prof 2, RBBP9 inh 0, Arbovirus inh -21, Wee1 stabilizer 11* and Wee1 stab conf 1.
`Cc1ccc(/C=N/NC(=O)c2ccncc2)o1` gave p97 ATPase inh -2, PKD1 inh 2, DTT redox prof 0, RBBP9 inh -3, Arbovirus inh 3, Wee1 stabilizer 13* and Wee1 stab conf 3.
